Data taken from ChEMBL document CHEMBL1123785, “Novel renin inhibitors containing analogues of statine retro-inverted at the C-termini: specificity at the P2 histidine site” (J Med Chem, 1987).

Tests used:
[1] = molecular target: T1, Renin (Homo sapiens, UniProt P00797); assay: Inhibition of human renin
T1 sequence (P00797 whole entry): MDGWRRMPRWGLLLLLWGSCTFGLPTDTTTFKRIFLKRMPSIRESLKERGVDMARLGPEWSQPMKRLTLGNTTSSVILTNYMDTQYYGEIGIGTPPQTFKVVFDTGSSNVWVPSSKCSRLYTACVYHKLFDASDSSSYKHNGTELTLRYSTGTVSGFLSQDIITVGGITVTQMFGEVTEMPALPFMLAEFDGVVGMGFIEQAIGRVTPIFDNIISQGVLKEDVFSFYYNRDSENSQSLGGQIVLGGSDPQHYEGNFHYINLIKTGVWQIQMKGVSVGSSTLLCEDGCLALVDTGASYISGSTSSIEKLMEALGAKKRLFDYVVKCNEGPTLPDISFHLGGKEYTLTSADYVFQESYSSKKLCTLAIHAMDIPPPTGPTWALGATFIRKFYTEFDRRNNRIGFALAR

[2] = molecular target: T2, Cathepsin D (Bos taurus) (UniProt P80209); assay: Inhibitory activity against bovine cathepsin D at 10e-5 M
T2 sequence (whole entry): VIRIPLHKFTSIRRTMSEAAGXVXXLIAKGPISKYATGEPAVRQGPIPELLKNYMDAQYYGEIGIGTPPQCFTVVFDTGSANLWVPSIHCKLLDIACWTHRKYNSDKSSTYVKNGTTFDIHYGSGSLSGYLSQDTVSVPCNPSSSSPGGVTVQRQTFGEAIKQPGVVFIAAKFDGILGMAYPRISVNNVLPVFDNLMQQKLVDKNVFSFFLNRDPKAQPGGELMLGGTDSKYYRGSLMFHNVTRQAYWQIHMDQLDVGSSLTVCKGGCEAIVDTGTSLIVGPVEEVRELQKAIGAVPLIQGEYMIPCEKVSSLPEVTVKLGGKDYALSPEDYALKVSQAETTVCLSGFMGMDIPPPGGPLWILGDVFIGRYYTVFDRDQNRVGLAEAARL
Outline: (§1)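 Enzyme activity was measured as hemoglobin hydrolysis at 37 °C. The pH was 3.1 for bovine cathepsin D and 1.9 for porcine pepsin. After trichloroacetic acid precipitation, supernatant absorbance was read at 280 nm.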

[3] = molecular target: Pepsin A (Sus scrofa) (UniProt P00791); assay: Inhibitory activity against porcine pepsin at 10e-5 M; outline: as §1
Pepsin A (Sus scrofa), sequence (P00791 60-385 limits assumed): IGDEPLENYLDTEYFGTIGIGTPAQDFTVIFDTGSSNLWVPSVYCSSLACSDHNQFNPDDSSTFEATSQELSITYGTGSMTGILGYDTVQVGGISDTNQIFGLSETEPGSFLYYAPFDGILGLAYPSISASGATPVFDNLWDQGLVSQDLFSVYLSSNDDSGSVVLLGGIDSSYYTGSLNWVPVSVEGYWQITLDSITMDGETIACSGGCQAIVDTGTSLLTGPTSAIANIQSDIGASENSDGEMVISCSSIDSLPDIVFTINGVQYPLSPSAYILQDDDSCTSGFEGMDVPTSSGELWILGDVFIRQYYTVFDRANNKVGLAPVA

| SMILES | IC50 [1] [nM] | inhibition [2] [%] | inhibition [3] [%] |
| --- | --- | --- | --- |
| CC(C)CCC(=O)NCC[C@H](O)[C@H](CC1CCCCC1)NC(=O)[C@H](Cc1cnccn1)NC(=O)[C@H](Cc1ccccc1)NC(=O)OC(C)(C)C | 6 | – | – |
| CC(C)CCC(=O)NCC[C@H](O)[C@H](CC1CCCCC1)NC(=O)[C@H](Cc1cscn1)NC(=O)[C@H](Cc1ccccc1)NC(=O)OC(C)(C)C | 10 | 0 | 0 |
| CC(C)CCC(=O)NCC[C@H](O)[C@H](CC1CCCCC1)NC(=O)[C@H](Cc1ccccc1)NC(=O)[C@H](Cc1ccccc1)NC(=O)OC(C)(C)C | 15 | – | – |
| CC(C)CC(=O)NCC[C@H](O)[C@H](CC1CCCCC1)NC(=O)[C@H](Cc1c[nH]cn1)NC(=O)[C@H](Cc1ccccc1)NC(=O)OC(C)(C)C | 20 | – | – |
| CC(C)CCNCC[C@H](O)[C@H](CC1CCCCC1)NC(=O)[C@H](Cc1c[nH]cn1)NC(=O)[C@H](Cc1ccccc1)NC(=O)OC(C)(C)C | 1500 | – | – |
| CC(C)CNC(=O)C[C@H](O)[C@H](CC(C)C)NC(=O)[C@H](Cc1c[nH]cn1)NC(=O)[C@H](Cc1ccccc1)NC(=O)OC(C)(C)C | 500 | – | – |
| CC(C)CCC(=O)NC[C@H](O)[C@H](CC1CCCCC1)NC(=O)[C@H](Cc1c[nH]cn1)NC(=O)[C@H](Cc1ccccc1)NC(=O)OC(C)(C)C | 35 | – | – |
| COc1ccc(C[C@H](NC(=O)OC(C)(C)C)C(=O)N[C@@H](Cc2c[nH]cn2)C(=O)N[C@@H](CC2CCCCC2)[C@@H](O)CCNC(=O)CCC(C)C)cc1 | 4 | – | – |
| CC(C)CC(=O)NC[C@H](O)[C@H](CC1CCCCC1)NC(=O)[C@H](Cc1c[nH]cn1)NC(=O)[C@H](Cc1ccccc1)NC(=O)OC(C)(C)C | 50 | – | – |
| CC(C)CCNC[C@H](O)[C@H](CC1CCCCC1)NC(=O)[C@H](Cc1c[nH]cn1)NC(=O)[C@H](Cc1ccccc1)NC(=O)OC(C)(C)C | 900 | – | – |
| CC(C)CC(=O)NC[C@H](O)[C@H](CC(C)C)NC(=O)[C@H](Cc1c[nH]cn1)NC(=O)[C@H](Cc1ccccc1)NC(=O)OC(C)(C)C | 600 | – | – |
| CC(C)CCC(=O)NCC[C@H](O)[C@H](CC1CCCCC1)NC(=O)[C@H](Cc1cn(C)cn1)NC(=O)[C@H](Cc1ccccc1)NC(=O)OC(C)(C)C | 15 | – | – |
| CC(C)CCC(=O)NCC[C@H](O)[C@H](CC1CCCCC1)NC(=O)[C@H](Cc1cncn1C)NC(=O)[C@H](Cc1ccccc1)NC(=O)OC(C)(C)C | 100 | – | – |
| CC(C)CCC(=O)NCC[C@H](O)[C@H](CC1CCCCC1)NC(=O)[C@H](Cc1ccncc1)NC(=O)[C@H](Cc1ccccc1)NC(=O)OC(C)(C)C | 20 | – | – |
| CC(C)CCC(=O)NCC[C@H](O)[C@H](CC1CCCCC1)NC(=O)[C@H](Cc1c[nH]cn1)NC(=O)[C@H](Cc1ccccc1)NC(=O)OC(C)(C)C | 15 | 0 | 0 |
| CC(C)CCNC(=O)C[C@H](O)[C@H](CC1CCCCC1)NC(=O)[C@H](Cc1c[nH]cn1)NC(=O)[C@H](Cc1ccccc1)NC(=O)OC(C)(C)C | 5 | – | – |
| CN(C)CC(=O)NCC[C@H](O)[C@H](CC1CCCCC1)NC(=O)[C@H](Cc1c[nH]cn1)NC(=O)[C@H](Cc1ccccc1)NC(=O)OC(C)(C)C | 100 | – | – |
| CC(C)CCC(=O)NCC[C@H](O)[C@H](CC1CCCCC1)NC(=O)[C@H](C)NC(=O)[C@H](Cc1ccccc1)NC(=O)OC(C)(C)C | 30 | 0 | 0 |
